# Laboratory results: ChEMBL document CHEMBL1137082, “Potent and selective conformationally restricted neuronal nitric oxide synthase inhibitors” (J Med Chem, 2004)
# Tests used:
# [1] = target: T1, Nitric oxide synthase, inducible (Mus musculus) (UniProt P29477); experiment: Inhibitory activity against inducible nitric oxide synthase (iNOS) at 100 uM; parameters: scale not given: the % may be the effect or the level left
# T1 sequence (whole entry): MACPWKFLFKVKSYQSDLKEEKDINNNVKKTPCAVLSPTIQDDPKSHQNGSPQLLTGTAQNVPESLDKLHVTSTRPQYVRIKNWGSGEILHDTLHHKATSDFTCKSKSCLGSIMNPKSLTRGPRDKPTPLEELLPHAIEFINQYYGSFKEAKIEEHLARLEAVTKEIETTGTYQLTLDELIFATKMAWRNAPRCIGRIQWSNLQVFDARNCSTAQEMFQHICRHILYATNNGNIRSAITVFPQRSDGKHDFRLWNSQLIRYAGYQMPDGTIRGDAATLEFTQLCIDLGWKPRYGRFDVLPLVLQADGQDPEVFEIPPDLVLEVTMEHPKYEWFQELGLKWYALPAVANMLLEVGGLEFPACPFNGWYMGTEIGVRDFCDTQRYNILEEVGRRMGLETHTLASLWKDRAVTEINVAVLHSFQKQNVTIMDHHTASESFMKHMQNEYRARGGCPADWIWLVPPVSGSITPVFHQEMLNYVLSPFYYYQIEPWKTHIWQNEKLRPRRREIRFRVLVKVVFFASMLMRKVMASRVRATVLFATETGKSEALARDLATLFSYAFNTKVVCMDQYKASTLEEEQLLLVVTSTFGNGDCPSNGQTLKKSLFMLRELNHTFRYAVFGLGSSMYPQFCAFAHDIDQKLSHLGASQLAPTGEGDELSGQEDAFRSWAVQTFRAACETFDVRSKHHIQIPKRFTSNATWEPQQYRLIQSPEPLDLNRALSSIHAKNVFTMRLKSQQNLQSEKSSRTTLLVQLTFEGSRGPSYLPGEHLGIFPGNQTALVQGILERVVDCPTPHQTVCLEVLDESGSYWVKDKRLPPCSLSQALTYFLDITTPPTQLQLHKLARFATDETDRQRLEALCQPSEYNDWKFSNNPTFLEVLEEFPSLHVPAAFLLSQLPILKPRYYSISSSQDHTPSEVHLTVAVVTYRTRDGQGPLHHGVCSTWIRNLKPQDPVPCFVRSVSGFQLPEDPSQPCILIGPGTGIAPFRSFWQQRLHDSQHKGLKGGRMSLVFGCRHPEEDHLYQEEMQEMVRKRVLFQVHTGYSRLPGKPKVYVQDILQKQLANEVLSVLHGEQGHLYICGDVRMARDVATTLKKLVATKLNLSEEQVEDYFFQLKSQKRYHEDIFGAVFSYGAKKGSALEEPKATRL
# Summary of the method: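 Single-point screen against murine macrophage iNOS: enzyme residual activity measured at 100 μM inhibitor. NO formation monitored by hemoglobin capture assay with a UV/vis spectrophotometer.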
# [2] = target: T2, Nitric oxide synthase, inducible (Mus musculus, UniProt P29477); experiment: Inhibitory activity against inducible nitric oxide synthase (iNOS)
# T2 sequence (P29477 whole entry): T1 sequence (whole entry)
# Nitric oxide synthase 1 [3] = target: T3, Nitric oxide synthase 1 (Rattus norvegicus, UniProt P29476); experiment: Inhibitory activity against neuronal nitric oxide synthase (nNOS)
# [4] = target: T2, Nitric oxide synthase, inducible
# Nitric oxide synthase 1 [5] = target: T3, Nitric oxide synthase 1; experiment: Binding affinity towards neuronal nitric oxide synthase (nNOS)
# T3 sequence (P29476 whole entry): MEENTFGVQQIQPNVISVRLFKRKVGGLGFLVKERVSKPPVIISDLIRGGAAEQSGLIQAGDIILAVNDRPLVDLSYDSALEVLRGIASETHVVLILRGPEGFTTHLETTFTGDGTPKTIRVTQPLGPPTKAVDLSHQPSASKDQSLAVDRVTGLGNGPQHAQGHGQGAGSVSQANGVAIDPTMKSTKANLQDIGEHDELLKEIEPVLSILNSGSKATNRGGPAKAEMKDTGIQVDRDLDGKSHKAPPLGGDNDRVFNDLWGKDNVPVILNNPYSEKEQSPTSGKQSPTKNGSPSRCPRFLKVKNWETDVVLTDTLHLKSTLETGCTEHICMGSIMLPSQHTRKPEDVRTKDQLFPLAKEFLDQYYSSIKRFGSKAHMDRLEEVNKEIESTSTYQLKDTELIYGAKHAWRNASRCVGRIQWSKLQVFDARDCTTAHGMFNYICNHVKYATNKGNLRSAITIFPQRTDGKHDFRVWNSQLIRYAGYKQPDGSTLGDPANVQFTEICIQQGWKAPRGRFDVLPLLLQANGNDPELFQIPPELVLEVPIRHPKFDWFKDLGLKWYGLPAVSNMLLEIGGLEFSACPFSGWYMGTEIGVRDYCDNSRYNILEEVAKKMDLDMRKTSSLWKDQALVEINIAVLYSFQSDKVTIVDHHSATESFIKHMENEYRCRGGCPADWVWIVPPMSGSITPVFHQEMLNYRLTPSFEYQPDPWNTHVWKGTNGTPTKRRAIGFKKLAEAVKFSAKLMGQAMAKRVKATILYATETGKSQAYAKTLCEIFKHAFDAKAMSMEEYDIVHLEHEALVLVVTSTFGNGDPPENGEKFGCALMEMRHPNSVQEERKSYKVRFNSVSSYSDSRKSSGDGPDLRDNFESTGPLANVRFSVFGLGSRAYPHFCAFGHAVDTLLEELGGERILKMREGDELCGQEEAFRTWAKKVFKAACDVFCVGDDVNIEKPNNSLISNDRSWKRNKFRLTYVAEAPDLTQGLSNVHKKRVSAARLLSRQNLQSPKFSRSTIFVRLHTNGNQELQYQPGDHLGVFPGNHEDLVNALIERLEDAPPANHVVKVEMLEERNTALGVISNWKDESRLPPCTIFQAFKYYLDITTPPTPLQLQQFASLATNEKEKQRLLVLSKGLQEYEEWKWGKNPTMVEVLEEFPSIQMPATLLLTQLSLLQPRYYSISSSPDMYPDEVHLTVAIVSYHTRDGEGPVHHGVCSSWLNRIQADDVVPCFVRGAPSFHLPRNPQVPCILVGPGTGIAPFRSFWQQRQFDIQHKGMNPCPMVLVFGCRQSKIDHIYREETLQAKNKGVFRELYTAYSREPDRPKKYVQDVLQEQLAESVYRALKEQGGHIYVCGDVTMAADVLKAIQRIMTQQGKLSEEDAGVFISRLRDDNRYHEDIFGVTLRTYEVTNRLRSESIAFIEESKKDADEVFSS
smiles,measurement,setting,value
NC(=O)[C@@H]1C[C@@H](NC(=O)[C@@H](N)CCC/N=C(\N)N[N+](=O)[O-])CN1,Activity,[1],10%
same,IC50,[2],65 µM
same,IC50,Nitric oxide synthase 1 [3],0.64 µM
same,Ki,[4],29 µM
"N=C(NCCC[C@H](N)C(=O)NC1CNC(C(N)=O)C1)N[N+](=O)[O-] (single isomer, unassigned)",Activity,[1],78%
same,IC50,[2],441 µM
same,IC50,Nitric oxide synthase 1 [3],9.6 µM
same,Ki,Nitric oxide synthase 1 [5],1.1 µM
same,Ki,[4],199 µM
